The source made the active and inactive calls. The calls are words filed in the database; no cut-off is given here.
Legend:
[1] = Alkylating activity by using 4-(4-nitrobenzyl)-pyridine(NBP) colorimetric assay
Method in brief: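 NBP colorimetric assay. Drug at 400 nmol/mL in ethanol was mixed with 10% NBP in ethanol and 50 mM sodium acetate pH 4.3, then heated at 80 °C for 60, 90, 120 or 150 min. Samples were chilled and basified with KOH/ethanol, and A570 was read against a drug-free blank. The alkylation rate (A570/min) is the slope of a linear regression of absorbance vs time. Mean ± SD of ≥3 independent experiments.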

[2] = biological target: T1, Glutathione reductase, mitochondrial (Homo sapiens) (UniProt P00390); assay: Glutathione reductase activity was measured after incubation with a conc. of 500 uM; assay type: functional
T1 sequence (whole entry): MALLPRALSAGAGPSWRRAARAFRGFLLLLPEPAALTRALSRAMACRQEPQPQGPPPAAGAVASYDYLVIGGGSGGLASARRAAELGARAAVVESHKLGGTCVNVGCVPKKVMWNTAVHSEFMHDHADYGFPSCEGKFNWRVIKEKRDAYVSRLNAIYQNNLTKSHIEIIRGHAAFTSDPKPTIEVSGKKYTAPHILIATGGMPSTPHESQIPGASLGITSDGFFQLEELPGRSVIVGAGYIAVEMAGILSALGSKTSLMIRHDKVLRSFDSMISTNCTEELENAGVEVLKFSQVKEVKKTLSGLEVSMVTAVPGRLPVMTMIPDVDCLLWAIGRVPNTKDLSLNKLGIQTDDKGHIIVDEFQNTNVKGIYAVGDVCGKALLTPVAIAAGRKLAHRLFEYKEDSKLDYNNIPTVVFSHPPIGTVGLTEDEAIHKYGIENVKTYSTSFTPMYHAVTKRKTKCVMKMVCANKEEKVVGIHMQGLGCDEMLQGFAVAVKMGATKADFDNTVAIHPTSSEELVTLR
Method in brief: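 Purified glutathione reductase (0.016 U/mL) with 100 µM NADPH, 1 mM EDTA, 1 mg/mL BSA and 500 µM drug (from 2% ethanol solution) in 0.1 M phosphate pH 7.4, preincubated 60 min at 30 °C. GSSG was then added for 60 min at 30 °C. Activity is the […] over 3 min, as % of no-drug control, in triplicate.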

[3] = tested on: K562; assay: Dose required to inhibit cell growth was determined against K562 cell line of chronic myelogenous leukemia; assay type: functional, cell-based; conditions: Homo sapiens
Method in brief: (§1)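 Alamar Blue growth assay. (1–5) × 10^3 cells per well preincubated 24 h, then exposed to increasing drug concentrations for 72 h at 37 °C. Medium replaced with PBS containing 20% Alamar Blue, fluorescence read at 485/590 nm. IC50 is the dose inhibiting growth by 50%.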

[4] = tested on: MDA-MB-231; assay: Beta tubulin alkylation activity in MDA-MB-231 cells; assay type: functional, Homo sapiens; set-up: concentration or dose not given beside the values
Method in brief: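 MDA-MB-231 cells (~5 × 10^6), exponentially growing, exposed to 30 μM compound for 24 h at 37 °C. Lysed in Laemmli buffer, run on 10% SDS-PAGE, immunoblotted with anti-β-tubulin (TUB 2.1, 1:500) and peroxidase anti-mouse secondary, ECL detection. Normal and alkylated band densities integrated to give % alkylated β-tubulin. Representative of three experiments.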

[5] = tested on: CHO; assay: Dose required to inhibit cell growth was determined against CHO cell line; assay type: functional, cell-based; conditions: Cricetulus griseus; method in brief: as §1
[6] = tested on: HT-29; assay: Dose required to inhibit cell growth was determined against HT-29 cell line of human adenocarcinoma; assay type: functional, cell-based; method in brief: as §1
[7] = tested on: L1210; assay: Dose required to inhibit cell growth was determined against L1210 cell line of murine lymphocytotic leukemia; assay type: functional, cell-based; conditions: Mus musculus; method in brief: as §1
[8] = tested on: LoVo; assay: Dose to inhibit cell growth determined against LoVo cell line of human adenocarcinoma; assay type: functional, cell-based; method in brief: as §1
[9] = tested on: MDA-MB-231; assay: Dose required to inhibit cell growth was determined against MDA-MB-231 cell line of human non-hormone dependent breast carcinoma; assay type: functional, cell-based; method in brief: as §1
[10] = tested on: P388; assay: Dose required to inhibit cell growth was determined against P388D1 cell line of murine lymphocytotic leukemia; assay type: functional, cell-based; conditions: Mus musculus; method in brief: as §1
[11] = Glutathione activity was measured after incubation with a conc. of 500 uM
Method in brief: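 Cell-free thiol assay. GSH 500 µM with 1 mM EDTA and 500 µM drug (from 2% ethanol solution) in 0.1 M phosphate buffer pH 7.4, 60 min at room temperature. DTNB (0.133 mM) was then added and A412 read. Reported as % of no-drug control, in triplicate.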

[12] = tested on: CHO; assay: Dose required to inhibit cell growth was determined against CHO cell line; Not active represents IC50 >400 uM; assay type: functional, cell-based; conditions: Cricetulus griseus
Method in brief: (§2)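 Alamar Blue growth-inhibition assay. Cells ((1–5) × 10³ per well) were preincubated for 24 h, then exposed to increasing drug concentrations for 72 h at 37 °C. Alamar Blue (20%) was added and fluorescence read at ex 485 / em 590 nm. IC50 is the dose inhibiting growth by 50%. Means of ≥3 independent determinations.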

[13] = tested on: MDA-MB-231; assay: Dose required to inhibit cell growth was determined against MDA-MB-231 cell line of human non-hormone dependent breast carcinoma; Not active represents IC50 >400 uM; assay type: functional, cell-based; method in brief: as §2
[14] = tested on: P388; assay: Dose required to inhibit cell growth was determined against P388D1 cell line of murine lymphocytotic leukemia; NA= Not active represents IC50 >400 uM; assay type: functional, cell-based; conditions: Mus musculus; method in brief: as §2
[15] = tested on: LoVo; assay: Dose required to inhibit cell growth was determined against LoVo cell line of human adenocarcinoma; NA= Not active represents IC50 >400 uM; assay type: functional, cell-based; method in brief: as §2
[16] = tested on: MDA-MB-231; assay: Dose required to inhibit cell growth was determined against MDA-MB-231 cell line of human non-hormone dependent breast carcinoma; NA= Not active represents IC50 >400 uM; assay type: functional, cell-based; method in brief: as §2
[17] = tested on: MDA-MB-231; assay: DNA damages caused in MDA-MB-231 cells after 2 hr compound exposure to 400 uM concentration; assay type: functional, Homo sapiens
Method in brief: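 Growing MDA-MB-231 cells held 2 h at 37 °C in medium with or without 400 μM compound. Cells washed in cold PBS and lysed in Tris/SDS/EDTA/deferoxamine/proteinase K buffer. DNA isolated by salting out, then 3'-end labeled by T4 DNA polymerase nucleotide exchange. Incorporated radioactivity measured by dot filtration, expressed as dCps exchanged/ng DNA. Means ± SD, ≥3 determinations.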

| IC50 [3] [µM] | IC50 [6] [µM] | IC50 [7] [µM] | IC50 [8] [µM] | IC50 [9] [µM] | IC50 [10] [µM] | Compound | IC50 [5] [µM] | further results |
| --- | --- | --- | --- | --- | --- | --- | --- | --- |
| – | – | – | 60 | 60 | 75 | Cc1cccc(NC(=O)NCCCl)c1 | – | – |
| 16 | 23 | 16 | 20 | 25 | 30 | Cc1ccc(NC(=O)NCCCl)cc1 | 26 | – |
| 107 | – | 118 | 150 | 150 | 130 | O=C(NCCCl)Nc1cccc2ccccc12 | 106 | – |
| 23 | 21 | 6 | – | 52 | – | CC(Cl)CNC(=O)Nc1ccc(C(C)(C)C)cc1 (stereo unspecified) | 52 | – |
| 9.1 | 14 | 9.6 | 23 | 31 | 11 | O=C(NCCCl)Nc1ccc(Cl)cc1 | 19 | – |
| 10 | 20 | 8.8 | 8.8 | 20 | 8.6 | Cc1cc(C)cc(NC(=O)NCCCl)c1 | 24.7 | – |
| 10 | 22 | 12 | 10 | 19 | 10 | CCCCc1ccc(NC(=O)NCCCl)cc1 | 18 | – |
| 17 | 24 | 27 | 36 | 27 | 34 | O=C(NCCCl)Nc1cccc(I)c1 | 35 | – |
| – | – | – | – | – | – | CCCCCCCCCCCCc1ccc(NC(=O)NCCCl)cc1 | – | NA [14]: inactive; NA [15]: inactive; NA [16]: inactive |
| 18 | 38 | 16 | 22 | 44 | 22 | O=C(NCCCl)Nc1ccc(C2CCCCC2)cc1 | 23 | – |
| 3.5 | 5.4 | 3.8 | 3.5 | 7.2 | 4.2 | Cc1ccc(NC(=O)NCCCl)cc1C | 8.7 | – |
| 11 | 21 | 11 | – | 24 | – | CC(C)Cc1ccc(NC(=O)NCCCl)cc1 | 23 | – |
| – | – | – | – | – | – | CCCCCCCCCCc1ccc(NC(=O)NCCCl)cc1 | – | NA [14]: inactive; NA [15]: inactive; NA [16]: inactive |
| – | – | – | – | – | – | O=c1[nH]c2ccccc2c(=O)n1CCCl | – | NA [14]: inactive; NA [15]: inactive; NA [16]: inactive |
| 15 | 33 | 14 | – | 32 | – | CC(C)CCc1ccc(NC(=O)NCCCl)cc1 | 19 | – |
| 21 | 36 | 19 | – | 34 | – | CC(C)(C)Cc1ccc(NC(=O)NCCCl)cc1 | 35 | – |
| 4.6 | 9 | 8.1 | 11 | 10 | 10 | O=C(NCCCl)Nc1ccc(Br)cc1 | 10 | – |
| – | – | – | – | – | – | Cc1cc(C)c(NC(=O)NCCCl)c(C)c1 | – | NA [14]: inactive; NA [15]: inactive; NA [16]: inactive |
| – | – | – | – | – | – | Cc1cccc(NC(=O)NCCCl)c1C | – | NA [14]: inactive; NA [15]: inactive; NA [16]: inactive |
| – | – | – | – | – | – | Cc1cccc(C)c1NC(=O)NCCCl | – | NA [14]: inactive; NA [15]: inactive; NA [16]: inactive |
| 30 | 35 | 5.4 | – | 131 | – | CCCNC(=O)Nc1ccc(C(C)(C)C)cc1 | 132 | – |
| – | – | – | – | – | – | Cc1ccccc1NC(=O)NCCCl | – | NA [14]: inactive; NA [15]: inactive; NA [16]: inactive |
| 2.5 | 6.4 | 2.7 | 3.2 | 5 | 5.2 | CCc1ccc(NC(=O)NCCCl)cc1 | 6.4 | – |

| Compound | IC50 [3] [µM] | IC50 [6] [µM] | IC50 [7] [µM] | IC50 [8] [µM] | IC50 [9] [µM] | IC50 [10] [µM] | IC50 [5] [µM] | further results |
| --- | --- | --- | --- | --- | --- | --- | --- | --- |
| CCC(C)c1ccc(NC(=O)NCCCl)cc1 (stereo unspecified) | 1.3 | 3.6 | 1.3 | 2.2 | 3.1 | 2.4 | 4 | Activity [1]: 3.1 A570 min-1; Activity [2]: 100%; Activity [4]: 76%; Activity [11]: 100% |
| CCCc1ccc(NC(=O)NCCCl)cc1 | 8.2 | 23 | 9 | 10 | 18 | 11 | 19 | – |
| CCCNC(=O)Nc1ccc(C(C)CC)cc1 (stereo unspecified) | 106 | 133 | 30 | – | – | – | – | NA [12]: inactive; NA [13]: inactive |
| CCCNC(=O)Nc1ccc(C(C)C)cc1 | 52 | 76 | 14 | – | – | – | 133 | NA [13]: inactive |
| CCCCCCCCc1ccc(NC(=O)NCCCl)cc1 | – | – | – | 29 | 33 | 32 | – | – |
| CCNC(=O)Nc1ccc(C(C)CC)cc1 (stereo unspecified) | 101 | 132 | 43 | – | – | – | – | NA [12]: inactive; NA [13]: inactive |
| CCCCCCc1ccc(NC(=O)NCCCl)cc1 | 7.1 | 12 | 5 | 6.1 | 15 | 8.2 | 15 | Activity [1]: 3.1 A570 min-1; Activity [2]: 99%; Activity [4]: 34%; DNA damage [17]: 2.32 10e7 exchanged dCps (ng of DNA); Activity [11]: 100% |
| CCCCCCCc1ccc(NC(=O)NCCCl)cc1 | 16 | 25 | 13 | 15 | 30 | 18 | 22 | – |
| CCCCCc1ccc(NC(=O)NCCCl)cc1 | 6.1 | 12 | 5.4 | 5.2 | 12 | 7.3 | 13 | Activity [1]: 2.9 A570 min-1; Activity [2]: 99%; Activity [4]: 40%; DNA damage [17]: 1.93 10e7 exchanged dCps (ng of DNA); Activity [11]: 100% |
| CC(C)c1ccc(NC(=O)NCCCl)cc1 | 1.3 | 5 | 1.2 | 1 | 2.5 | 2.1 | 3.2 | Activity [1]: 3 A570 min-1; Activity [2]: 100%; Activity [4]: 65%; Activity [11]: 100% |

From ChEMBL document CHEMBL1134792, “Antimitotic antitumor agents: synthesis, structure-activity relationships, and biological characterization of N-aryl-N'-(2-chloroethyl)ureas as new selective alkylating agents” (J Med Chem, 2001)
